In ChEMBL document CHEMBL1140923, “Discovery of imidazo[1,2-b]thiazole derivatives as novel SIRT1 activators” (J Med Chem, 2009):
pIC50: −log10 of the molar value.

Experiments:
Mus musculus = experiment: Toxicity in diet-induced obesity C57BL/6 mouse model assessed as red blood count at 100 mg/kg, po daily once for 10 weeks; format: organism-based; set-up: dose 100 mg/kg, route oral; conditions: in vivo, 1680 h
Procedure, shortened: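 Male C57BL/6 mice were fed a 60%-fat diet from 9 weeks of age until about 40 g, in groups of 6-10. They were dosed by oral gavage once daily in 2% HPMC + 0.2% DOSS, with 29 at 100 mg/kg and rosiglitazone at 5 mg/kg, alongside vehicle groups on lean and high-fat diet. Fed glucose was read at weeks 2, 4, 6, 8 and 10. Clinical chemistry and hematology were also measured. Analysis by ANOVA.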

[1] = Inhibition of CYP1A at 25 uM; format: ADME
Procedure, shortened: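 Inhibition of CYP isozymes was tested up to a highest concentration of 25 µM.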

[2] = target: T1, Muscarinic acetylcholine receptor M2 (Homo sapiens, UniProt P08172); experiment: Inhibition of muscarinic M2 receptor
T1 sequence (P08172 whole entry): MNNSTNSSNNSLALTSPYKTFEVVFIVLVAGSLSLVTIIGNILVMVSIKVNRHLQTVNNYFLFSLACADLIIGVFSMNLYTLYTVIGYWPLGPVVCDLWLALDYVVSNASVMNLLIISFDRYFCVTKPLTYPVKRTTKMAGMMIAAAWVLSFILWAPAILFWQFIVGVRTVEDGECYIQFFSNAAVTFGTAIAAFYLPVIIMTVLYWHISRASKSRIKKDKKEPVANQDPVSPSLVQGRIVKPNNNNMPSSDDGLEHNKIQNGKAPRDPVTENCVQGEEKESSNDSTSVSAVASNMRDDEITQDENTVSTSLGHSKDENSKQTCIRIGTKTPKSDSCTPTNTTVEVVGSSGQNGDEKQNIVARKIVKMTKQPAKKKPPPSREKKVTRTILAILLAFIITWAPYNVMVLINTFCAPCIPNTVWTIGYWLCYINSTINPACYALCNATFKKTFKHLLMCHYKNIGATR

Salmonella typhimurium = experiment: Mutagenic activity in Salmonella Typhimurium TA98 in presence of S9 activation; format: toxicity, organism-based; conditions: salmonella enterica subsp. enterica serovar typhimurium

Activity [1]: Not Active
pIC50 [2]: 5.20
SMILES: O=C(Nc1ccccc1-c1cn2c(CN3CCNCC3)csc2n1)c1cnc2ccccc2n1
Activity (Mus musculus): Active
Activity (Salmonella typhimurium): Non-toxic
